Assay results: ChEMBL document CHEMBL4049422, “Discovery of Novel Indazole Derivatives as Orally Available β3-Adrenergic Receptor Agonists Lacking Off-Target-Based Cardiovascular Side Effects” (J Med Chem, 2017)
pEC50: −log10 of the molar value.

What was measured:
[1] = molecular target: T1, Alpha-1A adrenergic receptor (Homo sapiens, UniProt P35348); assay: Intrinsic activity at recombinant human alpha1A adrenergic receptor expressed in HEK293 cells assessed as intercellular Ca mobilization by Fura-2AM dye-based fluorescence assay relative to norepinephrine; format: cell-based; settings: read-out: Intrinsic activity
T1 sequence (P35348 whole entry): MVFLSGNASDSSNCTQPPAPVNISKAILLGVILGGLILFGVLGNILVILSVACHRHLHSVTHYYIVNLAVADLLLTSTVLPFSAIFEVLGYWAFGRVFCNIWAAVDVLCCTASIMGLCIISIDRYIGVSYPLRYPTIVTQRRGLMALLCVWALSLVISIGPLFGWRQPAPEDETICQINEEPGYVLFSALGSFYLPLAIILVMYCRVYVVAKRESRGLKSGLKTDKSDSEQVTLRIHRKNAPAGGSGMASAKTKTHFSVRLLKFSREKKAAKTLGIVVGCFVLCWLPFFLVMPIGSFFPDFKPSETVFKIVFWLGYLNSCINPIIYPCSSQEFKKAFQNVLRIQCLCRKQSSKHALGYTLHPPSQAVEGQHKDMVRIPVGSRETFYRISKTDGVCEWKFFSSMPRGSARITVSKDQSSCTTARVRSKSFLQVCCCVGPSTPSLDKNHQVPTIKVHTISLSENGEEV

[2] = Intrinsic clearance in human liver microsomes at 1 uM in presence of NADPH by LC-MS/MS analysis; format: ADME, microsome
Outline: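 Pooled mixed-gender human liver microsomes (0.5 mg/mL) in 100 mM potassium phosphate pH 7.4 with NADPH-regenerating mix plus UDP-GA, test compound 1 µM, 15 min at 37 °C. Acetonitrile stop, LC-MS/MS. k from the remaining fraction. CLint,u is scaled with 48.8 mg protein/g liver and 25.7 g liver/kg, and corrected by fu from equilibrium dialysis (1 µM, 0.5 mg/mL, 6 h, 37 °C).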

[3] = Intrinsic clearance in Sprague-Dawley rat liver microsomes at 0.5 uM in presence of NADPH by LC-MS/MS analysis; format: ADME, microsome
Outline: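 Pooled male Sprague-Dawley rat liver microsomes (0.5 mg/mL final) in 100 mM Tris-HCl pH 7.4 with NADPH-regenerating mix plus UDP-GA, test compound 0.5 µM, 20 min at 37 °C. Acetonitrile stop, LC-MS/MS. CLint,u is scaled with 44.8 mg protein/g liver and 40.0 g liver/kg, and corrected by fu from ultracentrifugation (160,000g, 16 h, 37 °C).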

[4] = Membrane permeability in MDCK cells at 50 uM after 60 mins by LC-MS/MS analysis; format: ADME, cell-based, Canis lupus familiaris; settings: dog, read-out: permeability
[5] = molecular target: Beta-1 adrenergic receptor (Homo sapiens, UniProt P08588); assay: Agonist activity at recombinant human beta1 adrenergic receptor expressed in CHO cells assessed as accumulation of cyclic AMP after 30 mins; format: cell-based
CYP2B6 = molecular target: T2, CYP2B6 (Homo sapiens, UniProt P20813); assay: Inhibition of CYP2B6 (unknown origin) at 10 uM relative to control; format: ADME
T2 sequence (P20813 whole entry): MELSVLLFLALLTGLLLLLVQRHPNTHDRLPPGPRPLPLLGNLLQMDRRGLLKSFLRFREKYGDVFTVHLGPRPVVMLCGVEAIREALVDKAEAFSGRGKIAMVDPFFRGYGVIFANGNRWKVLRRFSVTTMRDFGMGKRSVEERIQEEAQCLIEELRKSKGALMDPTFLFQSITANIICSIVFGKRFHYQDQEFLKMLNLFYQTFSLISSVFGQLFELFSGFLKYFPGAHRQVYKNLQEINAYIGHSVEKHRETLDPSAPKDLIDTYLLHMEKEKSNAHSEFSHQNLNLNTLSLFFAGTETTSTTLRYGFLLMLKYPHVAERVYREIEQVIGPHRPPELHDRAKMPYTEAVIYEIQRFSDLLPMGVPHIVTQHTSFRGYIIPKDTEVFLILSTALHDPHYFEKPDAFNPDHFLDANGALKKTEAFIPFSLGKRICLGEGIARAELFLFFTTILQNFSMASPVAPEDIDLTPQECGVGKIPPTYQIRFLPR

CYP2C19 = CYP2C19 (Homo sapiens, UniProt P33261); assay: Inhibition of CYP2C19 (unknown origin) at 10 uM relative to control; format: ADME
Rattus norvegicus = assay: Cardiotoxicity in Sprague-Dawley rat assessed as increase in mean blood pressure at 3 mg/kg, iv after 30 mins (reference value: 1 +/- 0.5%); format: toxicity, organism-based; settings: in vivo, 0.5 h
[6] = molecular target: T3, Alpha-1B adrenergic receptor (Homo sapiens, UniProt P35368); assay: Agonist activity at recombinant human alpha1B adrenergic receptor expressed in HEK293 cells after 6 hrs by NFAT-luciferase reporter gene assay; format: cell-based
T3 sequence (P35368 whole entry): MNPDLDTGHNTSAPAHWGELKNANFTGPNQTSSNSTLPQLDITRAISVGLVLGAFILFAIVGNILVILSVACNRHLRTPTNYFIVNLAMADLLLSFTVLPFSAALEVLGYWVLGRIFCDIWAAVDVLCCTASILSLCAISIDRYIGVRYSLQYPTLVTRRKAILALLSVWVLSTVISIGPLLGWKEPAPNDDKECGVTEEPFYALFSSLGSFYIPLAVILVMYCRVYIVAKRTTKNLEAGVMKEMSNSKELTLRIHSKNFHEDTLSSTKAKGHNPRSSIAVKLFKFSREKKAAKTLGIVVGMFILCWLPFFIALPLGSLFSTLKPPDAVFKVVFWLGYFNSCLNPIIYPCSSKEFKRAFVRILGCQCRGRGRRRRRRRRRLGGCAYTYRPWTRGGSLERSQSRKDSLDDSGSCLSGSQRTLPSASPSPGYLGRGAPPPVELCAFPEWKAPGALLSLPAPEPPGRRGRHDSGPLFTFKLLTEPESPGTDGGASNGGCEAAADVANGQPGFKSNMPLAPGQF

[7] = molecular target: T4, Alpha-1D adrenergic receptor (Homo sapiens, UniProt P25100); assay: Agonist activity at recombinant human alpha1D adrenergic receptor expressed in HEK293 cells after 6 hrs by NFAT-luciferase reporter gene assay; format: cell-based
T4 sequence (P25100 whole entry): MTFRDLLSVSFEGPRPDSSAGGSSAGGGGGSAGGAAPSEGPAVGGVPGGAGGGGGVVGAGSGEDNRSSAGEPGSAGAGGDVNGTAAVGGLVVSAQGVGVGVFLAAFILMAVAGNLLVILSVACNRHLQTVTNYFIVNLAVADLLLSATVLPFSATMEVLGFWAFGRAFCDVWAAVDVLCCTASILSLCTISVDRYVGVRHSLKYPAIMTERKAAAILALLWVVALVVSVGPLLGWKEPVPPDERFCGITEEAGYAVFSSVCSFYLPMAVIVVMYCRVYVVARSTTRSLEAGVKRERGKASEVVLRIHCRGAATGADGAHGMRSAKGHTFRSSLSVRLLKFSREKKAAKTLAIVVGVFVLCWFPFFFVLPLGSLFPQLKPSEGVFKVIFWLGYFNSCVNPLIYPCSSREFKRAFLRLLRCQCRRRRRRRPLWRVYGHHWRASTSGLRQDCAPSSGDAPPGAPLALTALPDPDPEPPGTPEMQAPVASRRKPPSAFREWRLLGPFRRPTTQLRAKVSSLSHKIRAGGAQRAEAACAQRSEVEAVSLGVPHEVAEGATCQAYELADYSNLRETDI

Sequence of CYP2C19 (P33261 whole entry): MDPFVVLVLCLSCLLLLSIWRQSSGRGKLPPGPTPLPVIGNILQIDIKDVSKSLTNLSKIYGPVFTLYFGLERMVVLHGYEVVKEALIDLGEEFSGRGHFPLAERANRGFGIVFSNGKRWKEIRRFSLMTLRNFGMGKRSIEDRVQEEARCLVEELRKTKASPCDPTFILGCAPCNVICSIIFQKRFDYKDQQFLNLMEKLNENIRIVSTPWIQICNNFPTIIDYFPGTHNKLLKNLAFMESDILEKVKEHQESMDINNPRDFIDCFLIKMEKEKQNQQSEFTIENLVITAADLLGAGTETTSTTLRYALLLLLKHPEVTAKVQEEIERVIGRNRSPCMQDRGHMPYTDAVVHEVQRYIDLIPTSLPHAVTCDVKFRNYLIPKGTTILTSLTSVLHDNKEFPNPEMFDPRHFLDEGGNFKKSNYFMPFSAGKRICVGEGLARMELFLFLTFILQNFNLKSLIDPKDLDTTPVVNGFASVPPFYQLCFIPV
Sequence of Beta-1 adrenergic receptor (P08588 whole entry): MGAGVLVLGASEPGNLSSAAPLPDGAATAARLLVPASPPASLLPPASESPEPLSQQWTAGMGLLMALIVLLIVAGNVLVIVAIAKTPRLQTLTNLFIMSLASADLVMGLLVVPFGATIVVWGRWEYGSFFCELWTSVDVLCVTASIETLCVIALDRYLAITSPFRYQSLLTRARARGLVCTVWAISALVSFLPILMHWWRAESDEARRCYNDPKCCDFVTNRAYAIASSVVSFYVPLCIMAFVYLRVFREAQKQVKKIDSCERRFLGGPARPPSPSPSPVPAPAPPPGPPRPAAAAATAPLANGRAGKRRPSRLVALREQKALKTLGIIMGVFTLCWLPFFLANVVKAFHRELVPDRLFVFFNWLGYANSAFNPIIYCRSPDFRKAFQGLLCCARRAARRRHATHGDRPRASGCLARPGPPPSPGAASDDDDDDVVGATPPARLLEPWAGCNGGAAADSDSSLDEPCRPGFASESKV

`Cc1n[nH]c2cc(OCCNC[C@H](O)c3cccc(NS(=O)(=O)C4CCC4)c3)ccc12` showed an Emax [1] of 0%, a CLint scaled at 1 µM [2] of 57 mL/min/kg and a CLint scaled at 0.5 µM [3] of 52 mL/min/kg. It also gave a Papp at 1 h, 50 µM [4] of 5 ×10⁻⁶ cm/s, a pEC50 [5] of less than 5.00 and an inhibition at 10 µM (CYP2B6) of less than 34%. The inhibition at 10 µM (CYP2C19) was less than 34%, the Activity (Rattus norvegicus) was 2% and the pEC50 [6] was less than 5.00. For the same compound, the pEC50 [7] was less than 5.00.
